ChEMBL document CHEMBL3046867, “Bioactive ryanoids from nucleophilic additions to 4,12-seco-4,12-dioxoryanodine” (J Med Chem, 1993)

Legend:
[1] = target: Ryanodine receptor 1 (Oryctolagus cuniculus) (UniProt P11716); assay: Displacement of [3H]ryanodine from Ca2+-ryanodine receptor in Oryctolagus cuniculus (rabbit) skeletal muscle sarcoplasmic reticulum after 1 hr by competitive inhibition assay in presence of ATP relative to ryanodine
In short: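 Unlabeled ryanoid introduced in DMSO (1% final) before incubation. Filtration, washes in 150 mM KCl/10 mM Hepes pH 7.4. Nonspecific binding: 10 μM dehydroryanodine. IC50 from LIGAND; duplicate experiments.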

[2] = system: Musca domestica; assay: Toxicity against SCR-susceptible Musca domestica (house fly) assessed as immobility compound administered by intrathoracic injection 1 to 2 hr after piperonyl butoxide treatment measured 4 hr post compound treatment relative to ryanodine; assay type: functional
In short: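 Adult female flies pretreated with piperonyl butoxide (5 μg in 0.5 μL acetone, ventral abdomen); 1-2 h later, 0.22 μL ryanoid in DMSO injected into the thorax. Knockdown scored at 4 h and KD50 derived. Ten flies per dose, 1.50-2-fold dose steps, two or more experiments (or single determinations where estimated).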

[3] = target: Ryanodine receptor 3 (Mus musculus) (UniProt A2AGL3); assay: Binding affinity to ryanodine receptor in Mus musculus albino Swiss-Webster (mouse) brain relative to ryanodine
[4] = system: Musca domestica; assay: Toxicity against SCR-susceptible Musca domestica (house fly) assessed as mortality compound administered by intrathoracic injection 1 to 2 hr after piperonyl butoxide treatment measured 24 hr post compound treatment relative to ryanodine; assay type: functional
[5] = target: Ryanodine receptor 1 (Oryctolagus cuniculus) (UniProt P11716); assay: Displacement of [3H]ryanodine from Ca2+-ryanodine receptor in Oryctolagus cuniculus (rabbit) skeletal muscle sarcoplasmic reticulum after 2 hr by competitive inhibition assay relative to ryanodine
In short: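 No ATP. […] Ryanoid given in DMSO (1% final). Glass-fiber filtration; three washes with ice-cold buffer a using Tris HCl instead of Hepes. Nonspecific binding with 10 μM dehydroryanodine. IC50 calculated by LIGAND; duplicate experiments.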

[6] = target: Ryanodine receptor 3 (Mus musculus, UniProt A2AGL3); assay: Binding affinity to ryanodine receptor in Mus musculus albino Swiss-Webster (mouse) brain
[7] = Toxicity in ip dosed Mus musculus albino Swiss-Webster (mouse) […]; assay type: organism-based; conditions: in vivo
In short: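 Male albino Swiss-Webster mice, 18–22 g; ryanoid given ip in methoxytriglycol (50 μL); mortality read at 24 h.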

Chain of Ryanodine receptor 1 (Oryctolagus cuniculus) (P11716 whole entry): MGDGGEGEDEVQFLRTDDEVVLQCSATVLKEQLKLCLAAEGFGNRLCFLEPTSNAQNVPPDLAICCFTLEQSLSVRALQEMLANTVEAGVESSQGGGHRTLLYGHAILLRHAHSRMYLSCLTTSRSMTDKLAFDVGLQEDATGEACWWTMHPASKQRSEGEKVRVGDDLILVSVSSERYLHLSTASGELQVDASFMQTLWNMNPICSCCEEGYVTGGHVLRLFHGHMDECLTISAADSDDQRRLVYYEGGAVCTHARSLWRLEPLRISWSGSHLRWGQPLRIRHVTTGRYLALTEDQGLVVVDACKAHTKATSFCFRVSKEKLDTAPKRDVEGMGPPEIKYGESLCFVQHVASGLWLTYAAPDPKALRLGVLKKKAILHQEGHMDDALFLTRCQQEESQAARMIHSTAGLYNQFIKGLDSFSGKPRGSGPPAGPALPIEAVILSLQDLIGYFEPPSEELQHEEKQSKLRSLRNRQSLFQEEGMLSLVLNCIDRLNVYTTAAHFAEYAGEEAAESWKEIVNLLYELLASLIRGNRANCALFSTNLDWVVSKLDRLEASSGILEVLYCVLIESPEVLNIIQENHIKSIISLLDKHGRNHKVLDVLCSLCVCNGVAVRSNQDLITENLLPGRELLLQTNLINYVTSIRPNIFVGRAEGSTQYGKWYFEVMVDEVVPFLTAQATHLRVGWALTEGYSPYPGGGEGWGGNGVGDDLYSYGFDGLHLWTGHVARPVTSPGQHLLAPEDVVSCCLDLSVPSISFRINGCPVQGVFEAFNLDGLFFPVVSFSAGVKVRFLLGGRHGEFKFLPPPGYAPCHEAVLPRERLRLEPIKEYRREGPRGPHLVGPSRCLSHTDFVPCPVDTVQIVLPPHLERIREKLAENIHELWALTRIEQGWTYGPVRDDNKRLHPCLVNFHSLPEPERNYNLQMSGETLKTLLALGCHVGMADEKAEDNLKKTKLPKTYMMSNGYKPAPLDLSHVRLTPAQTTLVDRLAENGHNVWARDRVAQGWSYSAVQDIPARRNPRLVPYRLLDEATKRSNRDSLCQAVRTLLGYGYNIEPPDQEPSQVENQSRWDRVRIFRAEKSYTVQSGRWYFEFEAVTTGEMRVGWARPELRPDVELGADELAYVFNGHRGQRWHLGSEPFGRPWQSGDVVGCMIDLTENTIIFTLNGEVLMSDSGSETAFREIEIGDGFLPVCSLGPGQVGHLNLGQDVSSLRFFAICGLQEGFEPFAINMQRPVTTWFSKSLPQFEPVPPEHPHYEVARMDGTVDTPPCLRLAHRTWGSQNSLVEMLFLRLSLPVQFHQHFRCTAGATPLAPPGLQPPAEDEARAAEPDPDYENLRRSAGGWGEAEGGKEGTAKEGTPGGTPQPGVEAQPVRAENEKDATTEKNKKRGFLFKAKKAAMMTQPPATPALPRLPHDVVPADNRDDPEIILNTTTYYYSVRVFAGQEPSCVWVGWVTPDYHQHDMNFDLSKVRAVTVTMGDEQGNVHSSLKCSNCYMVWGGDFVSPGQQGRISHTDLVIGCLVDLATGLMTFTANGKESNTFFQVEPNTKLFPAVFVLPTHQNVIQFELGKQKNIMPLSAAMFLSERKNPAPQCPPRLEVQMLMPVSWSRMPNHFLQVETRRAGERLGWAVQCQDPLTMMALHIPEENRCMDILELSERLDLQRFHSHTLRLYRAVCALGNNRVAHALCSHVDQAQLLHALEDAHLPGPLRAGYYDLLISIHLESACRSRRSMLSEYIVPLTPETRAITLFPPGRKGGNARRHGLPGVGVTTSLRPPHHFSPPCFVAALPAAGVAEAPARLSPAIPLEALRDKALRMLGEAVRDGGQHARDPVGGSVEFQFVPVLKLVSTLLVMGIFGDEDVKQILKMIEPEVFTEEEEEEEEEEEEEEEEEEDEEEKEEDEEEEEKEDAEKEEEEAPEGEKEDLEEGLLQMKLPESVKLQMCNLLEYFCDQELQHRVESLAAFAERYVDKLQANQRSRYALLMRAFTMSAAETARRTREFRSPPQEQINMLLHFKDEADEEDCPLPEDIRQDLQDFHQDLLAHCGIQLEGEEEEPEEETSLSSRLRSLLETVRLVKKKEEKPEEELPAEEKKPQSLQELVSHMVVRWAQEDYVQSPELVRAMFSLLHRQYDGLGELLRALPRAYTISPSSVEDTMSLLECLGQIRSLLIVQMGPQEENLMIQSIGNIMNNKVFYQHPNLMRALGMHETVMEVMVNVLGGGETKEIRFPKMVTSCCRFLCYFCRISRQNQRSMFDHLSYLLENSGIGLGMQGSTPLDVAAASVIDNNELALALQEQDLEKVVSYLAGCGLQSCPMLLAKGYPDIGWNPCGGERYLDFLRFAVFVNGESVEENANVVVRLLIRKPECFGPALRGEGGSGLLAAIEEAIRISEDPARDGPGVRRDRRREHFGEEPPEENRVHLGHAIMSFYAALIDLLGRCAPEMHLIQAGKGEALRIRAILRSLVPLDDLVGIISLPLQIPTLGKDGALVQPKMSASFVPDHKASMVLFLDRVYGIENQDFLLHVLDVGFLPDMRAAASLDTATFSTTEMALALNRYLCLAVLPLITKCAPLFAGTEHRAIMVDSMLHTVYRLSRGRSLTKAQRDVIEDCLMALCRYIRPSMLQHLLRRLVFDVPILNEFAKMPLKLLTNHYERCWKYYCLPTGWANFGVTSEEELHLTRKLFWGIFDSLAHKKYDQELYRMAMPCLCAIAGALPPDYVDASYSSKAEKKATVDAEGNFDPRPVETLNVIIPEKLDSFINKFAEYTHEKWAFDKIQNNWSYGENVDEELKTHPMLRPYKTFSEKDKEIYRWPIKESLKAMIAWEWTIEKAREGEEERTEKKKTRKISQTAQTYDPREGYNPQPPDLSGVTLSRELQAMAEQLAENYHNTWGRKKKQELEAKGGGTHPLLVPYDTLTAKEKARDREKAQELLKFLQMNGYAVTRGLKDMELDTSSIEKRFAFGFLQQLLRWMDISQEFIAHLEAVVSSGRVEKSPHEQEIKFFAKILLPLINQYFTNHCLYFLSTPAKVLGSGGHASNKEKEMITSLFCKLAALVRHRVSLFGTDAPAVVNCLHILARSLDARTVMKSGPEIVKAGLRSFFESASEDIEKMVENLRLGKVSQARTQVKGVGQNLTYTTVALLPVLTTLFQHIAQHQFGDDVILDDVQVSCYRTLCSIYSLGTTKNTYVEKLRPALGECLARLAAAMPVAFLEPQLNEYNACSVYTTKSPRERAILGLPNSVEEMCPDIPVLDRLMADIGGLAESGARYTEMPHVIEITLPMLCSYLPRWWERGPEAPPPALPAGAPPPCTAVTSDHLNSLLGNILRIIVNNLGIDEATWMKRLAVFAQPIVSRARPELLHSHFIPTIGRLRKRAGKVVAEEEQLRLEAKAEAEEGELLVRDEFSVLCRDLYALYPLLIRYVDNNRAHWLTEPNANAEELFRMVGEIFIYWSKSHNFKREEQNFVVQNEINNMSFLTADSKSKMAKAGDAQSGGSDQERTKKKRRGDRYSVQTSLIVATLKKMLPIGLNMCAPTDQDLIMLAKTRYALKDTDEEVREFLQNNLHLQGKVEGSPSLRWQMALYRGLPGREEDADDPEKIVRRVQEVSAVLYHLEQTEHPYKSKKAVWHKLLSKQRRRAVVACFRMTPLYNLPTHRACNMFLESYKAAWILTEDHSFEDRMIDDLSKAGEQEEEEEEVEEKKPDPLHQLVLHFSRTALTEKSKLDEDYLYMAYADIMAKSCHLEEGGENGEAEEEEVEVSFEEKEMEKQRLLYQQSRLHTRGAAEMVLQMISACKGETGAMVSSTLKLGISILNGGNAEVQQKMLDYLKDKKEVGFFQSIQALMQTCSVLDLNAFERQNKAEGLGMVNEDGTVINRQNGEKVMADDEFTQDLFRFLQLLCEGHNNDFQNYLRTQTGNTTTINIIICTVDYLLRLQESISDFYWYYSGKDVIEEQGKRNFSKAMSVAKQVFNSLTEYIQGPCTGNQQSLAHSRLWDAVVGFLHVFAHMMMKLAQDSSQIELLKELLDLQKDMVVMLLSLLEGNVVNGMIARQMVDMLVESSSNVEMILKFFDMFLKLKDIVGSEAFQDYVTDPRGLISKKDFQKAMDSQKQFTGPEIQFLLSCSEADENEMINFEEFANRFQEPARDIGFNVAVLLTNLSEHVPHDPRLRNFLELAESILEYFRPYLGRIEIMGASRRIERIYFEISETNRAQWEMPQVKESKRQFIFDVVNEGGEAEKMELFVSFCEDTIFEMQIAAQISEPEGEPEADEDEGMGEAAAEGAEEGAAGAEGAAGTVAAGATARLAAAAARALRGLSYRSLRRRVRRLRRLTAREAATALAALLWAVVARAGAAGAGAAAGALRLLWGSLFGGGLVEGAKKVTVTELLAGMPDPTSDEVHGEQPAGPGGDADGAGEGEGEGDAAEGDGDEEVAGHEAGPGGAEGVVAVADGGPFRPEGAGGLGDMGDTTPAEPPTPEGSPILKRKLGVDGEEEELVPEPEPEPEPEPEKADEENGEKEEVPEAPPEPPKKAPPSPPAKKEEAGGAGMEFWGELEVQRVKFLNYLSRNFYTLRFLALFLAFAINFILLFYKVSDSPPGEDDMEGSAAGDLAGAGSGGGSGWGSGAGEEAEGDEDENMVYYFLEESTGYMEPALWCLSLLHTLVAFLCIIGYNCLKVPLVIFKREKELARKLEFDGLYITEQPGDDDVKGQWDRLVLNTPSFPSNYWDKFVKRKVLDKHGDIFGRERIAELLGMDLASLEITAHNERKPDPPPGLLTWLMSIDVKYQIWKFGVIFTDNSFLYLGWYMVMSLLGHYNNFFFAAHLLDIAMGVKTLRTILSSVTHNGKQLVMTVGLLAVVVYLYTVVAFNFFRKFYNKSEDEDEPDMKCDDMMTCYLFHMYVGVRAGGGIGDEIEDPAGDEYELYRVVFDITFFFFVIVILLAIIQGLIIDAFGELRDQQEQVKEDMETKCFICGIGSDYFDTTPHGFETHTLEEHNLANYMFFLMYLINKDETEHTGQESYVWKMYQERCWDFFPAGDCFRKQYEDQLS

CC(C)[C@@]1(O)[C@@H](OC(=O)c2ccc[nH]2)/C(=N/OCc2ccccc2)[C@@]2(C)C[C@]3(O)O[C@]4(C(=O)[C@]13C)[C@H](O)[C@@H](C)CC[C@@]42O showed a Ratio [1] of 2.1, a Ratio [2] of 0.8 and a Ratio [3] of 0.94. The Ratio [4] was 1 and the Ratio [5] was 1.3.
Compound CC(C)[C@@]1(O)[C@@H](OC(=O)c2ccc[nH]2)[C@@]2(O)[C@@]3(C)C[C@]4(O)O[C@@]5([C@H](O)[C@@H](C)CC[C@]35O)[C@@]2(O)[C@@]14C [RYANODINE] has an IC50 [6] of 3.3 nM and an LD50 [7] of 0.49 mg/kg.
For CC(C)[C@@]1(O)[C@@H](OC(=O)c2ccc[nH]2)[C@]2(NO)O[C@H]3[C@]45O[C@@](O)(C[C@@]2(C)[C@@]4(O)CC[C@H](C)[C@H]5O)[C@]31C, the Ratio [1] was 67, the Ratio [2] was 200 and the Ratio [3] was 43. It also gave a Ratio [4] of 100 and a Ratio [5] of 50.
Compound C=C1CC[C@]2(O)[C@]3(C)C[C@]4(O)O[C@@]2([C@@H]1O)[C@]1(O)O[C@@]3(NNC(N)=O)[C@H](OC(=O)c2ccc[nH]2)[C@](O)(C(C)C)[C@@]14C has a Ratio [1] of 6.6, a Ratio [2] of 10 and a Ratio [4] of 6. For the same compound, the Ratio [5] was 10.
In the case of CC(C)[C@@]1(O)[C@@H](OC(=O)c2ccc[nH]2)C(=O)[C@@]2(C)C[C@]3(O)O[C@]4(C(=O)[C@]13C)[C@H](O)[C@@H](C)CC[C@@]42O [4,12-SECO-4,12-DIOXORYANODIN], the Ratio [1] is reported as 1.8, the Ratio [2] is reported as 0.85 and the Ratio [4] is reported as 2. The Ratio [5] was 1.6.
In the case of CC(C)[C@@]1(O)[C@@H](OC(=O)c2ccc[nH]2)C(=O)[C@@]2(C)C[C@]3(O)O[C@]4(/C(=N\O)[C@]13C)[C@H](O)[C@@H](C)CC[C@@]42O, the Ratio [1] is reported as 3.1, the Ratio [2] is reported as 8 and the Ratio [3] is reported as 1.9. For the same compound, the Ratio [4] was 30 and the Ratio [5] was 1.7.
In the case of CON[C@@]12O[C@@]3(O)[C@]45O[C@@](O)(C[C@@]1(C)[C@@]4(O)CC[C@H](C)[C@H]5O)[C@@]3(C)[C@@](O)(C(C)C)[C@H]2OC(=O)c1ccc[nH]1, the Ratio [1] is reported as 23, the Ratio [2] is reported as 13 and the Ratio [3] is reported as 27. It also gave a Ratio [4] of 8 and a Ratio [5] of 23.
C=C1CC[C@]2(O)[C@]3(C)C[C@]4(O)O[C@@]2([C@@H]1O)[C@]1(/N=N/c2ccccc2)O[C@@]3(O)[C@H](OC(=O)c2ccc[nH]2)[C@](O)(C(C)C)[C@@]14C showed a Ratio [1] of 6.3, a Ratio [2] of 6 and a Ratio [3] of 3.6. The Ratio [5] was 4.7.
In the case of CC(C)[C@@]1(O)[C@@H](OC(=O)c2ccc[nH]2)[C@@H](O)[C@@]2(C)C[C@]3(O)O[C@@]4([C@H](O)[C@@H](C)CC[C@@]42O)[C@@H](O)[C@]13C, the Ratio [1] is reported as 5.3, the Ratio [3] is reported as 5.4 and the Ratio [5] is reported as 4.7.
With CON[C@@]12O[C@H]3[C@]45O[C@@](O)(C[C@@]1(C)[C@@]4(O)CC[C@H](C)[C@H]5O)[C@@]3(C)[C@@](O)(C(C)C)[C@H]2OC(=O)c1ccc[nH]1 the Ratio [1] was 34, the Ratio [2] was 7 and the Ratio [3] was 28. It also gave a Ratio [4] of 20 and a Ratio [5] of 20.
CC(C)[C@@]1(O)[C@@H](OC(=O)c2ccc[nH]2)[C@@]2(O)[C@@]3(C)C[C@]4(O)O[C@@]5([C@H](O)[C@@H](CSCCO)CC[C@]35O)[C@@]2(O)[C@]14C showed a Ratio [2] of 5, a Ratio [3] of 0.86 and a Ratio [4] of 6.
For CC(C)[C@@]1(O)[C@@H](OC(=O)c2ccc[nH]2)[C@]2(NOCc3ccccc3)O[C@@]3(O)[C@]45O[C@@](O)(C[C@@]2(C)[C@@]4(O)CC[C@H](C)[C@H]5O)[C@]31C, the Ratio [1] was 21, the Ratio [2] was 2 and the Ratio [3] was 8.3. It also gave a Ratio [5] of 13.
With C=C1CC[C@]2(O)[C@]3(C)C[C@]4(O)O[C@@]2([C@@H]1O)[C@]1(O)O[C@@]3(NNc2ccccc2)[C@H](OC(=O)c2ccc[nH]2)[C@](O)(C(C)C)[C@@]14C the Ratio [1] was 6.1, the Ratio [2] was <2 and the Ratio [3] was 2.5. It also gave a Ratio [5] of 5.4.
With C=C1CC[C@]2(O)[C@]3(C)C[C@]4(O)O[C@@]2([C@@H]1O)[C@]1(NNc2ccccc2)O[C@@]3(O)[C@H](OC(=O)c2ccc[nH]2)[C@](O)(C(C)C)[C@@]14C the Ratio [1] was 3, the Ratio [2] was <1.3 and the Ratio [3] was 3.3. The Ratio [4] was <3 and the Ratio [5] was 2.6.
CC(C)[C@@]1(O)[C@@H](OC(=O)c2ccc[nH]2)/C(=N/O)[C@@]2(C)C[C@]3(O)O[C@]4(C(=O)[C@]13C)[C@H](O)[C@@H](C)CC[C@@]42O showed a Ratio [1] of 0.88, a Ratio [2] of 2.7 and a Ratio [3] of 0.78. It also gave a Ratio [4] of 6 and a Ratio [5] of 0.76.
For CC(C)[C@@]1(O)[C@@H](OC(=O)c2ccc[nH]2)[C@]2(NO)O[C@@]3(O)[C@]45O[C@@](O)(C[C@@]2(C)[C@@]4(O)CC[C@H](C)[C@H]5O)[C@]31C, the Ratio [1] was 29, the Ratio [2] was 270 and the Ratio [3] was 21. It also gave a Ratio [4] of 200 and a Ratio [5] of 14.
In the case of C=C1CC[C@@]2(O)[C@]3(O[C@@]4(O)C[C@]2(C)C(=O)[C@H](OC(=O)c2ccc[nH]2)[C@](O)(C(C)C)[C@@]4(C)C3=O)[C@@H]1O [4,12-SECO-4,12-DIOXODEHYDRORYANODIN], the Ratio [1] is reported as 0.97, the Ratio [2] is reported as 4 and the Ratio [3] is reported as 1.1. The Ratio [4] was 4 and the Ratio [5] was 0.79.
For C=C1CC[C@]2(O)[C@]3(C)C[C@]4(O)O[C@@]2([C@@H]1O)[C@]1(NNC(N)=O)O[C@@]3(O)[C@H](OC(=O)c2ccc[nH]2)[C@](O)(C(C)C)[C@@]14C, the Ratio [1] was 4.4, the Ratio [2] was <4 and the Ratio [5] was 6.1.
CO/N=C1/[C@H](OC(=O)c2ccc[nH]2)[C@](O)(C(C)C)[C@@]2(C)C(=O)[C@]34O[C@@]2(O)C[C@@]1(C)[C@@]3(O)CC[C@H](C)[C@H]4O gave a Ratio [1] of 0.86, a Ratio [2] of 10 and a Ratio [3] of 0.7. The Ratio [4] was 12 and the Ratio [5] was 0.75.
CC(C)[C@@]1(O)[C@@H](OC(=O)c2ccc[nH]2)[C@]2(O)O[C@H]3[C@]45O[C@@](O)(C[C@@]2(C)[C@@]4(O)CC[C@H](C)[C@H]5O)[C@]31C gave a Ratio [1] of 64, a Ratio [2] of 270 and a Ratio [3] of 54. For the same compound, the Ratio [4] was 120, the Ratio [5] was 62 and the LD50 [7] was 0.15 mg/kg.
Work on CCCSC[C@H]1CC[C@]2(O)[C@]3(C)C[C@]4(O)O[C@@]2([C@@H]1O)[C@]1(O)[C@@]3(O)[C@H](OC(=O)c2ccc[nH]2)[C@](O)(C(C)C)[C@@]14C yielded a Ratio [2] of 4, a Ratio [3] of 0.88 and a Ratio [4] of 6.
C=C1CC[C@]2(O)[C@]3(C)C[C@]4(O)O[C@@]2([C@@H]1O)[C@]1(O)O[C@@]3(NNC(=O)c2ccccc2)[C@H](OC(=O)c2ccc[nH]2)[C@](O)(C(C)C)[C@@]14C showed a Ratio [1] of 6.5, a Ratio [2] of 13 and a Ratio [4] of 40.
For CON[C@@]12O[C@@]3(O)[C@H](OC(=O)c4ccc[nH]4)[C@](O)(C(C)C)[C@]1(C)[C@]1(O)C[C@@]3(C)[C@@]3(O)CC[C@H](C)[C@@H](O)[C@@]32O1, the Ratio [2] was 1.3 and the Ratio [4] was 2.
For CC(C)[C@@]1(O)[C@@H](OC(=O)c2ccc[nH]2)[C@@H]2O[C@@]3(O)[C@]45O[C@@](O)(C[C@@]2(C)[C@@]4(O)CC[C@H](C)[C@H]5O)[C@]31C, the Ratio [1] was 19, the Ratio [2] was 27 and the Ratio [3] was 21. It also gave a Ratio [4] of 40 and a Ratio [5] of 28.
Compound C=C1CC[C@]2(O)[C@]3(C)C[C@]4(O)O[C@@]2([C@@H]1O)[C@]1(O)O[C@@]3(NN)[C@H](OC(=O)c2ccc[nH]2)[C@](O)(C(C)C)[C@@]14C has a Ratio [1] of 14, a Ratio [2] of 50 and a Ratio [3] of 14. The Ratio [4] was 60 and the Ratio [5] was 11.
With CC(C)[C@@]1(O)[C@@H](OC(=O)c2ccc[nH]2)[C@]2(O)O[C@@]3(NO)[C@]45O[C@@](O)(C[C@@]2(C)[C@@]4(O)CC[C@H](C)[C@H]5O)[C@]31C the Ratio [1] was 11, the Ratio [2] was 20 and the Ratio [3] was 11. It also gave a Ratio [4] of 12 and a Ratio [5] of 9.
With C=C1CC[C@]2(O)[C@]3(C)C[C@]4(O)O[C@@]2([C@@H]1O)[C@]1(O)[C@@]3(O)[C@H](OC(=O)c2ccc[nH]2)[C@](O)(C(C)C)[C@@]14C [DEHYDRORYANODINE] the Ratio [1] was 112, the Ratio [2] was 90 and the Ratio [3] was 77. The Ratio [4] was 136 and the Ratio [5] was 91.
Compound CC(C)[C@@]1(O)[C@@H](OC(=O)c2ccc[nH]2)[C@@]2(O)[C@@]3(C)C[C@]4(O)O[C@@]5([C@H](O)[C@@H](CSC(C)(C)C)CC[C@]35O)[C@@]2(O)[C@]14C has a Ratio [2] of 2 and a Ratio [3] of 0.41.
